According to ChEMBL document CHEMBL3272292, “2-(2-Aminoethylamino)-1,2-diphenylethanol derivatives, a new class of topical antiinflammatory agents” (1977):

Columns and labels:
Format in all cases: functional
[1] = tested on: Rattus norvegicus; assay: Antiinflammatory activity in immature rat assessed as inhibition of cantharidin-induced inflammation at 800 ug administered topically to outer surface of ear after 72 hrs relative to control
How it was run: (§1)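 Test compounds applied topically to outer ear surface together with cantharidin, groups of 8-10 immature rats (50-60 g). Controls: vehicle-only group and cantharidin-only group. […] Significance vs irritant group by Student's t test or Fieller's theorem.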

[2] = tested on: Rattus norvegicus; assay: Antiinflammatory activity in immature rat assessed as inhibition of cantharidin-induced inflammation at 200 ug administered topically to outer surface of ear after 72 hrs relative to control; how it was run: as §1
[3] = tested on: Rattus norvegicus; assay: Antiinflammatory activity in immature rat assessed as inhibition of cantharidin-induced inflammation at 400 ug administered topically to outer surface of ear after 72 hrs relative to control; how it was run: as §1
[4] = tested on: Rattus norvegicus; assay: Antiinflammatory activity in immature rat assessed as inhibition of cantharidin-induced inflammation at 50 ug administered topically to outer surface of ear after 72 hrs relative to control; how it was run: as §1
[5] = tested on: Rattus norvegicus; assay: Antiinflammatory activity in immature rat assessed as inhibition of cantharidin-induced inflammation at 100 ug administered topically to outer surface of ear after 72 hrs relative to control; how it was run: as §1
[6] = tested on: Rattus norvegicus; assay: Antiinflammatory activity in immature rat assessed as inhibition of cantharidin-induced inflammation at 40 ug administered topically to outer surface of ear after 72 hrs relative to control; how it was run: as §1
[7] = tested on: Rattus norvegicus; assay: Antiinflammatory activity in rat assessed as reduction in dry ganuloma tissue surrounding implanted cotton pellet at 80 ug per pellet after 72 hrs relative to control; parameters: scale not given: the % may be the effect or the level left
How it was run: (§2)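 Compound dissolved in ethanol, applied to cotton pellets and dried at room temperature. Two pellets implanted sc per rat, ten rats per dose group. Pellets removed at autopsy 72 h later. Activity read as reduction in dry granuloma tissue around pellets vs control group. Significance by Student's t test or Fieller's theorem.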

[8] = tested on: Rattus norvegicus; assay: Antiinflammatory activity in immature rat assessed as inhibition of cantharidin-induced inflammation at 80 ug administered topically to outer surface of ear after 72 hrs relative to control; how it was run: as §1
[9] = tested on: Rattus norvegicus; assay: Antiinflammatory activity in rat assessed as reduction in dry ganuloma tissue surrounding implanted cotton pellet at 10 ug per pellet after 72 hrs relative to control; parameters: scale not given: the % may be the effect or the level left; how it was run: as §2
[10] = tested on: Rattus norvegicus; assay: Antiinflammatory activity in rat assessed as reduction in dry ganuloma tissue surrounding implanted cotton pellet at 40 ug per pellet after 72 hrs relative to control; parameters: scale not given: the % may be the effect or the level left; how it was run: as §2
[11] = tested on: Rattus norvegicus; assay: Antiinflammatory activity in rat assessed as reduction in dry ganuloma tissue surrounding implanted cotton pellet at 20 ug per pellet after 72 hrs relative to control; parameters: scale not given: the % may be the effect or the level left; how it was run: as §2
[12] = tested on: Rattus norvegicus; assay: Antiinflammatory activity in immature rat assessed as inhibition of cantharidin-induced inflammation at 10 ug administered topically to outer surface of ear after 72 hrs relative to control; how it was run: as §1
[13] = tested on: Rattus norvegicus; assay: Antiinflammatory activity in immature rat assessed as inhibition of cantharidin-induced inflammation at 20 ug administered topically to outer surface of ear after 72 hrs relative to control; how it was run: as §1
[14] = tested on: Rattus norvegicus; assay: Antiinflammatory activity in immature rat assessed as inhibition of cantharidin-induced inflammation at 5 ug administered topically to outer surface of ear after 72 hrs relative to control; how it was run: as §1
[15] = tested on: Rattus norvegicus; assay: Antiinflammatory activity in immature rat assessed as inhibition of cantharidin-induced inflammation at 924 ug administered topically to outer surface of ear after 72 hrs relative to control; how it was run: as §1
[16] = tested on: Rattus norvegicus; assay: Antiinflammatory activity in immature rat assessed as inhibition of cantharidin-induced inflammation at 888 ug administered topically to outer surface of ear after 72 hrs relative to control; how it was run: as §1
[17] = tested on: Rattus norvegicus; assay: Antiinflammatory activity in rat assessed as reduction in dry ganuloma tissue surrounding implanted cotton pellet at 8000 ug per pellet after 72 hrs relative to control; parameters: scale not given: the % may be the effect or the level left; how it was run: as §2
[18] = tested on: Rattus norvegicus; assay: Antiinflammatory activity in rat assessed as reduction in dry ganuloma tissue surrounding implanted cotton pellet at 4000 ug per pellet after 72 hrs relative to control; parameters: scale not given: the % may be the effect or the level left; how it was run: as §2
[19] = tested on: Rattus norvegicus; assay: Antiinflammatory activity in rat assessed as reduction in dry ganuloma tissue surrounding implanted cotton pellet at 2000 ug per pellet after 72 hrs relative to control; parameters: scale not given: the % may be the effect or the level left; how it was run: as §2
[20] = tested on: Rattus norvegicus; assay: Antiinflammatory activity in rat assessed as reduction in dry ganuloma tissue surrounding implanted cotton pellet at 1000 ug per pellet after 72 hrs relative to control; parameters: scale not given: the % may be the effect or the level left; how it was run: as §2

Structure (SMILES): O[C@@H](c1ccccc1)[C@@H](NCCN[C@@H](c1ccccc1)[C@@H](O)c1ccccc1)c1ccccc1
- inhibition (INH) [1]: 0%
- inhibition (INH) [2]: 17%
- inhibition (INH) [3]: 5%
- inhibition (INH) [4]: 14%
- inhibition (INH) [5]: 0%

Structure (SMILES): CC(C)=NCCN[C@@H](c1ccccc1)[C@@H](O)c1ccccc1 (relative stereo)
- inhibition (INH) [1]: 87%
- inhibition (INH) [2]: 10%
- inhibition (INH) [3]: 59%
- inhibition (INH) [4]: 14%
- inhibition (INH) [5]: 13%

Structure (SMILES): NCCCCN[C@@H](c1ccccc1)[C@@H](O)c1ccccc1 (racemic)
- inhibition (INH) [1]: 87%
- inhibition (INH) [2]: 37%
- inhibition (INH) [3]: 54%
- inhibition (INH) [4]: 10%
- inhibition (INH) [5]: 5%

Structure (SMILES): CC(=O)NCCN[C@@H](c1ccccc1)[C@@H](O)c1ccccc1 (racemic)
- inhibition (INH) [1]: 5%
- inhibition (INH) [2]: 0%
- inhibition (INH) [3]: 3%
- inhibition (INH) [4]: 0%
- inhibition (INH) [5]: 3%

Structure (SMILES): CC(=O)NCCN(C(C)=O)[C@@H](c1ccccc1)[C@@H](OC(C)=O)c1ccccc1 (racemic)
- inhibition (INH) [1]: 0%
- inhibition (INH) [2]: 7%
- inhibition (INH) [3]: 13%
- inhibition (INH) [4]: 6%
- inhibition (INH) [5]: 13%

Structure (SMILES): C[C@@H]1C[C@H]2[C@@H]3CCC4=CC(=O)C=C[C@]4(C)[C@@]3(F)[C@@H](O)C[C@]2(C)[C@@]1(O)C(=O)CO [DEXAMETHASONE]
- inhibition (INH) [6]: 53%
- Activity [7]: 49%
- inhibition (INH) [8]: 76%
- Activity [9]: 16%
- Activity [10]: 34%
- Activity [11]: 28%
- inhibition (INH) [12]: 25%
- inhibition (INH) [13]: 30%
- inhibition (INH) [14]: 17%

Structure (SMILES): CNCCN[C@@H](c1ccccc1)[C@@H](O)c1ccccc1 (racemic)
- inhibition (INH) [1]: 26%
- inhibition (INH) [2]: 20%
- inhibition (INH) [3]: 6%
- inhibition (INH) [4]: 15%
- inhibition (INH) [5]: 20%

Structure (SMILES): NCCNC(c1ccccc1)C(O)c1ccccc1 (single isomer, unassigned; (+))
- inhibition (INH) [1]: 96%
- inhibition (INH) [2]: 0%
- inhibition (INH) [3]: 29%
- inhibition (INH) [5]: 2%

Structure (SMILES): CN(C)CCN[C@@H](c1ccccc1)[C@@H](O)c1ccccc1 (racemic)
- inhibition (INH) [1]: 0%
- inhibition (INH) [2]: 8%
- inhibition (INH) [3]: 0%
- inhibition (INH) [4]: 0%
- inhibition (INH) [5]: 0%

Structure (SMILES): NCCN[C@@H](c1ccc(Cl)cc1)[C@@H](O)c1ccc(Cl)cc1 (racemic)
- inhibition (INH) [1]: 17%
- inhibition (INH) [2]: 16%
- inhibition (INH) [3]: 15%
- inhibition (INH) [4]: 16%
- inhibition (INH) [5]: 10%

Structure (SMILES): NCCN[C@@H](c1ccccc1)[C@@H](O)c1ccc(Cl)cc1 (racemic)
- inhibition (INH) [1]: 90%
- inhibition (INH) [2]: 35%
- inhibition (INH) [3]: 64%
- inhibition (INH) [4]: 20%
- inhibition (INH) [5]: 23%

Structure (SMILES): CC1(C(=O)O)C2CCC(O2)C1(C)C(=O)NCCNC(c1ccccc1)C(O)c1ccccc1 (stereo not drawn)
- inhibition (INH) [15]: 67%

Structure (SMILES): NCCN[C@@H](c1ccc(Cl)cc1)[C@@H](O)c1ccccc1 (racemic)
- inhibition (INH) [1]: 89%
- inhibition (INH) [2]: 12%
- inhibition (INH) [3]: 35%
- inhibition (INH) [4]: 3%
- inhibition (INH) [5]: 0%

Structure (SMILES): NCCNC(c1ccccc1)C(O)c1ccccc1 (stereo in doubt; 8a)
- inhibition (INH) [1]: 87%
- inhibition (INH) [2]: 19%
- inhibition (INH) [3]: 51%
- inhibition (INH) [4]: 7%
- inhibition (INH) [5]: 1%

Structure (SMILES): CN(C)CCCN[C@@H](c1ccccc1)[C@@H](O)c1ccccc1 (racemic)
- inhibition (INH) [1]: 32%
- inhibition (INH) [2]: 16%
- inhibition (INH) [3]: 9%
- inhibition (INH) [4]: 9%
- inhibition (INH) [5]: 0%

Structure (SMILES): CC12C(=O)N(CCNC(c3ccccc3)C(O)c3ccccc3)C(=O)C1(C)C1CCC2O1 (stereo not drawn)
- inhibition (INH) [16]: 0%

Structure (SMILES): NCCN[C@@H](c1ccccc1)[C@H](O)c1ccccc1 (racemic)
- inhibition (INH) [1]: 88%
- inhibition (INH) [2]: 9%
- inhibition (INH) [3]: 56%
- inhibition (INH) [5]: 7%

Structure (SMILES): Cc1ccc([C@H](O)[C@@H](NCCN)c2ccccc2)cc1 (racemic)
- inhibition (INH) [1]: 68%
- inhibition (INH) [2]: 5%
- inhibition (INH) [3]: 53%
- inhibition (INH) [4]: 12%
- inhibition (INH) [5]: 9%

Structure (SMILES): NCCN[C@@H](c1ccccc1)[C@@H](O)c1ccccc1 (racemic)
- inhibition (INH) [1]: 88%
- inhibition (INH) [2]: 46%
- inhibition (INH) [3]: 72%
- Activity [17]: 49%
- inhibition (INH) [4]: 19%
- Activity [18]: 44%
- Activity [19]: 28%
- Activity [20]: 19%
- inhibition (INH) [5]: 19%

Structure (SMILES): CN(CCN)[C@@H](c1ccccc1)[C@@H](O)c1ccccc1 (racemic)
- inhibition (INH) [1]: 41%
- inhibition (INH) [2]: 1%
- inhibition (INH) [3]: 11%
- inhibition (INH) [4]: 0%
- inhibition (INH) [5]: 8%

Structure (SMILES): NCCCN[C@@H](c1ccccc1)[C@@H](O)c1ccccc1 (racemic)
- inhibition (INH) [1]: 51%
- inhibition (INH) [2]: 21%
- inhibition (INH) [3]: 29%
- inhibition (INH) [4]: 0%
- inhibition (INH) [5]: 8%

Structure (SMILES): CC(=O)NCCN(C(C)=O)[C@@H](c1ccccc1)[C@@H](O)c1ccccc1 (racemic)
- inhibition (INH) [1]: 40%
- inhibition (INH) [2]: 9%
- inhibition (INH) [3]: 0%
- inhibition (INH) [4]: 0%
- inhibition (INH) [5]: 11%
